Consider three compounds from ChEMBL document CHEMBL1126812, “Further insights into the molecular mechanisms of action of the serotonergic neurotoxin 5,7-dihydroxytryptamine” (J Med Chem, 1993).

Each structure is given as a SMILES string.

For data set [1], the system named is Mus musculus. As to the kind of experiment: Weight which caused death of 50% of the treated animals within 1 hr following drug administration. The data set is classed as ADME, organism-based. The note with it: in vivo. The procedure, abridged: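 Adult male outbred Hsd:ICR albino mice, 25-35 g, given compound (dose as free base) intracranially near the left lateral ventricle under light ether anesthesia, in 5 µL isotonic saline containing 1.0 mg/mL ascorbic acid. Deaths within 1 h were scored, and LD50 (injected weight) was derived by Dixon's statistical method, reported as mean ± standard deviation on a log microgram scale.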

Data set [2] concerns Mus musculus. Put plainly: Effect of central administration on whole mouse brain acetylcholine (ACh) level after 1 hr. The format is functional, organism-based. In short, it runs like this: (§1)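 The dosing, vehicle, controls, microwave sacrifice, timepoints and brain processing were the same as for the amine lines. Whole mouse brain ACh and choline were measured by LCEC on 20 µL aliquots of the filtered 50 000g supernate, which had been stored at -80 °C. Values are % of vehicle controls ± sem, n = 11-18 per group.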

The test system of data set [3] is Mus musculus. Put plainly: Effect of central administration on whole mouse brain homovanillic acid (HAV) level after 1 week. The data set is classed as functional, organism-based. In short, it runs like this: (§2)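 Adult male outbred Hsd:ICR mice (25-35 g) under light ether anesthesia received a single 25 or 30 µg (free base) intracranial dose near the left lateral ventricle. Vehicle was 5 µL isotonic saline with 1.0 mg/mL ascorbate, and controls got vehicle alone. Mice were killed by focused microwave (250 ms, 7.0 kW) at 1 h, 1 day or 1 week. Brains were homogenized, spun at 50 000g (4 °C, 1 h) and filtered. Amines and metabolites were measured by LCEC as % of control ± sem, n = 11-18.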

Data set [4] concerns Mus musculus. Put plainly: Effect of central administration on whole mouse brain choline (Ch) level after 1 day. The data set is classed as functional, organism-based. The procedure, abridged: as §1
Data set [5] has as its system Mus musculus. Put plainly: Effect of central administration on whole mouse brain dopamine (DA) level after 1 hr. The format is functional, organism-based. In short, it runs like this:
as §2

Data set [6] relates to Mus musculus. Put plainly: Effect of central administration on whole mouse brain 3,4-di hydroxyphenylacetic acid (DOPAC) level after 1 day. The data set is classed as functional, organism-based. In short, it runs like this:
as §2

Data set [7] relates to Mus musculus. As to the kind of experiment: Effect of central administration on whole mouse brain 3,4-di hydroxyphenylacetic acid (DOPAC)level after 1 week. The data set is classed as functional, organism-based. The procedure, abridged: as §2
The test system of data set [8] is Mus musculus. Put plainly: Effect of central administration on whole mouse brain choline (Ch) level after 1 hr. The data set is classed as functional, organism-based. In short, it runs like this: as §1
The subject of data set [9] is Mus musculus. Put plainly: Effect of central administration on whole mouse brain norepinephrine (NE) level after 1 day. The data set is classed as functional, organism-based. The procedure, abridged:
as §2

In data set [10] the test system is Mus musculus. Put plainly: Effect of central administration on whole mouse brain homovanillic acid (HAV) level after 1 day. The data set is classed as functional, organism-based. In short, it runs like this:
as §2

Data set [11] concerns Mus musculus. As to the kind of experiment: Effect of central administration on whole mouse brain 5-hydroxyindole-3-acetic acid(5-HIAA)level after 1 week. The format is functional, organism-based. In short, it runs like this: as §2
Data set [12] has as its system Mus musculus. As to the kind of experiment: Effect of central administration on whole mouse brain 3,4-di hydroxyphenylacetic acid (DOPAC) level after 1 hr. The data set is classed as functional, organism-based. The procedure, abridged: as §2
Data set [13] deals with Mus musculus. Put plainly: Effect of central administration on whole mouse brain choline (Ch) level after 1 week. The format is functional, organism-based. The procedure, abridged: as §1
Data set [14] relates to Mus musculus. Put plainly: Effect of central administration on whole mouse brain norepinephrine (NE) level after 1 week. The data set is classed as functional, organism-based. In short, it runs like this:
as §2

Data set [15] relates to Mus musculus. As to the kind of experiment: Effect of central administration on whole mouse brain 5-hydroxyindole-3-acetic acid(5-HIAA)level after 1 day. The data set is classed as functional, organism-based. In short, it runs like this: as §2
Data set [16] deals with Mus musculus. Put plainly: Effect of central administration on whole mouse brain dopamine (DA) level after 1 day. The format is functional, organism-based. In short, it runs like this: as §2
Data set [17] concerns Mus musculus. Put plainly: Effect of central administration on whole mouse brain norepinephrine (NE) level after 1 hr. The data set is classed as functional, organism-based. The procedure, abridged:
as §2

The subject of data set [18] is Mus musculus. As to the kind of experiment: Effect of central administration on whole mouse brain 5-hydroxytryptamine (5-HT) level after 1 week. The data set is classed as functional, organism-based. In short, it runs like this:
as §2

Data set [19] has as its system Mus musculus. As to the kind of experiment: Effect of central administration on whole mouse brain dopamine (DA) level after 1 week. The data set is classed as functional, organism-based. In short, it runs like this:
as §2

Data set [20] has as its system Mus musculus. Put plainly: Effect of central administration on whole mouse brain 5-hydroxytryptamine (5-HT) level after 1 day. The format is functional, organism-based. The procedure, abridged: as §2
In data set [21] the test system is Mus musculus. As to the kind of experiment: Effect of central administration on whole mouse brain 5-HT (5-HT) after 1 hr. The data set is classed as functional, organism-based. The procedure, abridged: as §2
Data set [22] deals with Mus musculus. As to the kind of experiment: Effect of central administration on whole mouse brain acetylcholine (ACh) level after 1 day. The data set is classed as functional, organism-based. In short, it runs like this: as §1
In data set [23] the test system is Mus musculus. As to the kind of experiment: Effect of central administration on whole mouse brain homovanillic acid (HAV) level after 1 hr. The data set is classed as functional, organism-based. The procedure, abridged: as §2
Data set [24] concerns Mus musculus. As to the kind of experiment: Effect of central administration on whole mouse brain 5-hydroxyindole-3-acetic acid(5-HIAA)level after 1 hr. The format is functional, organism-based. In short, it runs like this: as §2
Data set [25] deals with Mus musculus. Put plainly: Effect of central administration on whole mouse brain acetylcholine (ACh) level after 1 week. The format is functional, organism-based. The procedure, abridged: as §1
Data set [26] has as its system Mus musculus. Put plainly: Effect of central administration on whole mouse brain 5-HT (5-HT) after 1 week. The data set is classed as functional, organism-based. The procedure, abridged:
as §2

Data set [27] concerns Mus musculus. Put plainly: Effect of central administration on whole mouse brain 5-hydroxyindole-3-acetic acid (5-HIAA) level after 1 day. The data set is classed as functional, organism-based. In short, it runs like this: as §2
Data set [28] relates to Mus musculus. As to the kind of experiment: Effect of central administration on whole mouse brain 5-hydroxytryptamine (5-HT) after 1 day. The data set is classed as functional, organism-based. The procedure, abridged: as §2
Data set [29] concerns Mus musculus. Put plainly: Effect of central administration on whole mouse brain 5-hydroxyindole-3-acetic acid (5-HIAA) level after 1 hr. The format is functional, organism-based. In short, it runs like this: as §2
Data set [30] deals with Mus musculus. As to the kind of experiment: Effect of central administration on whole mouse brain 5-hydroxyindole-3-acetic acid (5-HIAA) level after 1 week. The data set is classed as functional, organism-based. The procedure, abridged: as §2
Data set [31] has as its system Mus musculus. Put plainly: Effect of central administration on whole mouse brain cholin (Ch) level after 1 day. The format is functional, organism-based. The procedure, abridged:
as §1

Data set [32] has as its system Mus musculus. Put plainly: Effect of central administration on whole mouse brain 3,4-di hydroxyphenylacetic acid (DOPAC) level after 1 week. The data set is classed as functional, organism-based. In short, it runs like this:
as §2

The subject of data set [33] is Mus musculus. Put plainly: Effect of central administration on whole mouse brain cholin (Ch) level after 1 week. The format is functional, organism-based. In short, it runs like this:
as §1

Data set [34] relates to Mus musculus. Put plainly: Effect of central administration on whole mouse brain cholin (Ch) level after 1 hr. The data set is classed as functional, organism-based. The procedure, abridged:
as §1

For the compound `NCCc1c[nH]c2c(O)cc(O)cc12`, the LD50 in [1] worked out at 51.8 µg.

On to `NCCc1c[nH]c2c1C(=O)C(=O)C=C2O`, for which the Level stood at 100% in data set [2]; 112% in data set [3]; 57% in data set [4]; 92% in [5]; 107% in [6]; 117% in [7]. For the same compound, the Level stood at 153% in [8]; 84% in data set [9]; 92% in [10]; 106% in [11]; 54% in data set [12]; 106% in [13]. For the same compound, the Level in data set [14] was determined as 114%; in data set [15], 82%; in data set [16] it was 79%; in [17] it was 80%; in [18] it was 104%; in data set [19] it was 114%. The Level in [20] was found to be 72%; in data set [21], 89%; in data set [22], 65%; in data set [23], 147%; in data set [24], 159%; in data set [25], 107%. In [1], this compound came in with an LD50 of 29.6 µg.

As to `NCCc1c[nH]c2c1C(=O)C(O)=C(C1=C(O)c3[nH]cc(CCN)c3C(=O)C1=O)C2=O`, the Level in [26] came to 103%; in data set [2], 83%; in [27] it was 76%; in [5], 97%; in data set [6], 116%; in data set [28] it was 75%. For the same compound, the Level worked out at 118% in data set [29]; 152% in data set [30]; 82% in data set [9]; 85% in [10]; 74% in data set [12]; 89% in [14]. The Level came to 85% in [16]; 78% in data set [31]; 95% in data set [17]; 101% in data set [32]; 88% in data set [21]; 78% in data set [22]. For the same compound, the Level stood at 102% in data set [23], 115% in data set [33], 126% in data set [34] and 123% in [25]. For the same compound, in data set [1], the LD50 came to 25.4 µg.
